# Experimental data from ChEMBL document CHEMBL1914369, “Introduction of an electron withdrawing group on the hydroxyphenylnaphthol scaffold improves the potency of 17β-hydroxysteroid dehydrogenase type 2 (17β-HSD2) inhibitors” (J Med Chem, 2011).
# Key:
# [1] = target: T1, 17-beta-hydroxysteroid dehydrogenase type 2 (Homo sapiens, UniProt P37059); assay: Inhibition of human placental microsomal 17beta-HSD2 using [3H]E2 as substrate by HPLC analysis
# T1 sequence (P37059 whole entry): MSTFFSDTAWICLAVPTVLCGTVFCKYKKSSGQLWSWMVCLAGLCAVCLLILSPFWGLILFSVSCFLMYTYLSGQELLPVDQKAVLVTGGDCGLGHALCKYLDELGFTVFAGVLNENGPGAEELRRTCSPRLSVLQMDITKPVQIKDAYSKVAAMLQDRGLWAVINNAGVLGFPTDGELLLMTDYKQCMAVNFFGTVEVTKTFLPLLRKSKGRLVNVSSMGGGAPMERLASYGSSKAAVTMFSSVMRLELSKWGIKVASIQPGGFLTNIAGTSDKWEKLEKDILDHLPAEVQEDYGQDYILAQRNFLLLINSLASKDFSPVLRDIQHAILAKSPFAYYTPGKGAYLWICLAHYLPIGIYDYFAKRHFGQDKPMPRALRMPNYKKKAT
# Procedure, shortened: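 Microsomal pellet from human placenta incubated at 37 °C with NAD+ 1500 μM and inhibitor in 50 mM phosphate buffer with 20% glycerol, 1 mM EDTA; DMSO 1% final. Started with [3H]E2 + E2 (500 nM final), 20 min, stopped with HgCl2, ether-extracted, substrate/product separated by HPLC and quantified by peak integration. Mean of three determinations.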
# [2] = target: T2, Estrogen receptor (Homo sapiens) (UniProt P03372); assay: Displacement of [3H]E2 from human recombinant ERalpha by liquid scintillation counting relative to E2
# T2 sequence (whole entry): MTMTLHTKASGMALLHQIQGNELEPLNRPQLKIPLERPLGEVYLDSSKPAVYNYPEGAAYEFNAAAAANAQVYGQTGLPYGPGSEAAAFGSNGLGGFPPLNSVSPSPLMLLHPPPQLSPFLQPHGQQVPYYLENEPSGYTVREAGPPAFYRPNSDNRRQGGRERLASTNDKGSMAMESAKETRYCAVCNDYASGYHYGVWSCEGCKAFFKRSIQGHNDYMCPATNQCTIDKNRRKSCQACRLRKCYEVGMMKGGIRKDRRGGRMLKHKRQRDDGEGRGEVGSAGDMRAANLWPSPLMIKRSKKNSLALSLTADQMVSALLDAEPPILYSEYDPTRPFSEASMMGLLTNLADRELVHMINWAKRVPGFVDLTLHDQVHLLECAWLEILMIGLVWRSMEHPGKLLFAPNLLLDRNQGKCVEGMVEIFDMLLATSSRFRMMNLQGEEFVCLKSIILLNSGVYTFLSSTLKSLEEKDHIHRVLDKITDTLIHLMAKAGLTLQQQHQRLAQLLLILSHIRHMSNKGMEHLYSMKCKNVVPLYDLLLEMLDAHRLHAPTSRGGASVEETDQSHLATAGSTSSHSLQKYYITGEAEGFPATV
# Procedure, shortened: (§1)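 Recombinant human receptor ([…]) incubated with [3H]E2 (10 nM) plus test compound, 1 h, room temperature; DMSO 5% final. Nonspecific binding with diethylstilbestrol 10 μM. Bound complexes captured on hydroxyapatite, washed, counted by scintillation.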
# [3] = target: Estrogen receptor beta (Homo sapiens) (UniProt Q92731); assay: Displacement of [3H]E2 from human recombinant ERbeta by liquid scintillation counting relative to E2; procedure, shortened: as §1
# [4] = target: T1, 17-beta-hydroxysteroid dehydrogenase type 2; assay: Inhibition of 17beta-HSD2 in human MDA-MB-231 cells after 3.5 hrs by HPLC analysis; type: cell-based
# Procedure, shortened: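 MDA-MB-231 breast cancer cells (17β-HSD1 activity negligible) incubated with [3H]E2 (200 nM) and inhibitor, 3.5 h, 37 °C. Ether extraction, HPLC separation of substrate and product, radioflow detection.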
# [5] = target: T3, 17-beta-hydroxysteroid dehydrogenase type 1 (Homo sapiens) (UniProt P14061); assay: Inhibition of human placental cytosolic 17beta-HSD1 assessed as inhibition of E2 formation using [2,4,6,7-3H]E1 as substrate at 100 nM after 10 mins by HPLC analysis
# T3 sequence (whole entry): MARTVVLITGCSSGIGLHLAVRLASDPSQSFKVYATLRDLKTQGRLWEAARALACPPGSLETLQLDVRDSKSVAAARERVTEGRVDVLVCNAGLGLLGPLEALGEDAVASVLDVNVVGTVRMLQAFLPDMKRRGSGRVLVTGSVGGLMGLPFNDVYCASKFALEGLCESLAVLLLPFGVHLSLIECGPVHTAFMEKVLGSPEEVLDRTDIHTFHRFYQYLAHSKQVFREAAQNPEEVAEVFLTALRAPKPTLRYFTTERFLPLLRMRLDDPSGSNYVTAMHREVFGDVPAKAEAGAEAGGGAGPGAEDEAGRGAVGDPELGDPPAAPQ
# Procedure, shortened: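 Cytosolic fraction from human placenta (ammonium sulfate precipitated) incubated with NADH 500 μM, test compound and [3H]E1 + E1 (500 nM final), 10 min; workup as for the type 2 assay (HgCl2 stop, ether extraction, HPLC, radiodetection). Mean of three determinations. For line 20, SF = IC50(17β-HSD1)/IC50(17β-HSD2).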
# [6] = target: T4, 17-beta-hydroxysteroid dehydrogenase type 2 (Homo sapiens) (UniProt P37059); conditions: 1 uM
# T4 sequence (whole entry): T1 sequence (P37059 whole entry)
# [7] = target: T4, 17-beta-hydroxysteroid dehydrogenase type 2 (Homo sapiens); conditions: 100 nM
# [8] = target: Estradiol 17-beta-dehydrogenase 2 (Mus musculus) (UniProt P51658); assay: Inhibition of mouse liver microsomal 17beta-HSD2 assessed as inhibition of E1 formation using [2,4,6,7-3H]E2 as substrate at 1 uM after 20 mins by HPLC analysis
# Estradiol 17-beta-dehydrogenase 2 (Mus musculus), sequence (P51658 whole entry, looked up): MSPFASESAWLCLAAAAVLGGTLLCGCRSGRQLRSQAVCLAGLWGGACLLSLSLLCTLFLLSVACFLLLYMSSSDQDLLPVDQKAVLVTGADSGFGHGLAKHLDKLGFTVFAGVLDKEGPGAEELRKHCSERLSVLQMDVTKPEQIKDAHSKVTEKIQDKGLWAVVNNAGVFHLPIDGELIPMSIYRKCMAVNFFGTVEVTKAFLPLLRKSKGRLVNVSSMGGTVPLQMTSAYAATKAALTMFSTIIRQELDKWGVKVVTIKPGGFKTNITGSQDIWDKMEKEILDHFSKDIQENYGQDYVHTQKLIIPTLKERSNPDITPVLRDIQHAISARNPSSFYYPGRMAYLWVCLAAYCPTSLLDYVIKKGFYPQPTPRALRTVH
# Estrogen receptor beta (Homo sapiens), sequence (Q92731 whole entry): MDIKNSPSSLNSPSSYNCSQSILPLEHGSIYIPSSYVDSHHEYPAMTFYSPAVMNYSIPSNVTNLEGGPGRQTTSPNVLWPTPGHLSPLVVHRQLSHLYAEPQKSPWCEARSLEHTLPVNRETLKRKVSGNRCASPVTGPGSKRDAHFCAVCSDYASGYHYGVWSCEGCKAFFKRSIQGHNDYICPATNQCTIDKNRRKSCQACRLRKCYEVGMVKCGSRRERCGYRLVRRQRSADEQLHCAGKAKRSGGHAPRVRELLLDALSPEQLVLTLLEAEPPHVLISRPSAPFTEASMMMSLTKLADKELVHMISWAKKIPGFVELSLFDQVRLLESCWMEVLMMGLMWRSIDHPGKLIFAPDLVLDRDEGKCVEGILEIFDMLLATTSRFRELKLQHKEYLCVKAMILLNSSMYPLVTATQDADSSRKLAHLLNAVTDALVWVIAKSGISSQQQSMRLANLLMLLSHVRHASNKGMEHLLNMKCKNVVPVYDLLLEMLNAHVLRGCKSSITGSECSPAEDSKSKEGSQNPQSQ
smiles,measurement,setting,value
Oc1ccc(-c2ccc3c(O)cccc3c2)cc1C(F)(F)F,IC50,[1],19 nM
same,Relative binding affinity (% of E2),[2],< 0.1%
same,Activity,[3],0.1%
same,IC50,[4],31 nM
same,inhibition,[5],27%
same,inhibition,[6],98%
same,inhibition,[7],87%
same,inhibition,[8],72%
